Results of several laboratories.
Lines come from different studies, so protocols differ.
Target: Ephrin type-A receptor 3 (EPHA3, Homo sapiens, UniProt P29320)
One construct used (P29320 21-983): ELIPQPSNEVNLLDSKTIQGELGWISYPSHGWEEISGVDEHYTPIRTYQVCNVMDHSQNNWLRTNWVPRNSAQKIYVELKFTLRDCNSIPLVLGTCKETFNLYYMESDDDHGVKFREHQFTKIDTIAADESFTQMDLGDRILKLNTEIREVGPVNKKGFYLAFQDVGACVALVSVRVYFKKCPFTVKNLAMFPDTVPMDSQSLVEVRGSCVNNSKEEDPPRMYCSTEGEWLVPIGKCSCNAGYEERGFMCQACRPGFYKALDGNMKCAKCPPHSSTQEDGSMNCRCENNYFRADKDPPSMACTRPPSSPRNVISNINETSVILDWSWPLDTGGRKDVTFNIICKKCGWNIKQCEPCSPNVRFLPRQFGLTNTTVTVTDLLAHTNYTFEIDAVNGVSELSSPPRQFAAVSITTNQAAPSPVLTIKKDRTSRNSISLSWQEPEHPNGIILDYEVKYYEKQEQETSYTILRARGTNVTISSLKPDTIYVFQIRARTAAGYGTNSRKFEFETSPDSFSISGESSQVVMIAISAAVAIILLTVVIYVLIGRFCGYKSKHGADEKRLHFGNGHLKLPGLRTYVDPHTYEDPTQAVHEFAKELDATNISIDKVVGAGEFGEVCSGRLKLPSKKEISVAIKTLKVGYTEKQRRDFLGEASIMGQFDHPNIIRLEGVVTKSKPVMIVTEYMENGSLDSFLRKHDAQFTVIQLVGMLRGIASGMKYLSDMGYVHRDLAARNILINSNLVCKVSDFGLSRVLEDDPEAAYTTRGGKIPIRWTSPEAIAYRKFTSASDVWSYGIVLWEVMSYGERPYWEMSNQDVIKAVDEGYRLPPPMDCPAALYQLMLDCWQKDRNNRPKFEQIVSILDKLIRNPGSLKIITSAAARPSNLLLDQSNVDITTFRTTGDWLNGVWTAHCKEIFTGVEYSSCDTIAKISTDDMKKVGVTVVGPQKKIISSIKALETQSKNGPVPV

SMILES | assay | conditions | remaining binding [%]
CC1=C(C#N)[C@@H](c2ccc3[nH]nc(C)c3c2)C(C#N)=C(c2ccc(Cl)cc2)N1 | cell-free assay, competition with immobilised ligand | 1 µM | 100
Cc1cnn2ncc(-c3ccnc(N(C)C)n3)c2c1 | binding | 1 µM | 84
CN1CCN(c2cnc3c(C4CCN(C(=O)c5ccc(OC(F)(F)F)cc5N)CC4)ncnc3c2)CC1 | cell-free assay, competition with immobilised ligand | 1 µM | 100
Nc1ncc2c(n1)-c1c([nH]c3ccc(C#CC4CC4)cc13)CCCC2 | binding, competition with immobilised ligand | 1 µM | 100
COc1ncc2cc3ccccc3nc2c1C#N | cell-free assay, competition with immobilised ligand | 5 µM | 96
CN(CCCC(F)(F)F)c1nccc(-c2cnn3ncccc23)n1 | binding | 1 µM | 100
CNC(=O)[C@@H]1CC[C@@H](n2c(-c3ccc4cnccc4c3)nc3ccc(C(=O)NCc4cccc(C(N)=O)c4)cc32)C1 | binding, competition with immobilised ligand | 1 µM | 96
CN(C)c1nccc(-c2cnn3ncccc23)n1 | binding | 1 µM | 90
O=C(NCCCN1CCOCC1)c1ccc(Nc2nccc(-c3cc4ccccc4s3)n2)cc1 | binding, competition with immobilised ligand | 1 µM | 85
C[C@@H](c1ccc(-n2cnc3c(N)ncnc32)cc1)N1CCc2nn(C)c(Cc3ccccc3)c2C1=O | binding, competition with immobilised ligand | 0.1 µM | 83
O=C(NCC1CCOCC1)c1n[nH]cc1NC(=O)c1c(F)cccc1F | binding, competition with immobilised ligand | 1 µM | 82
CC(=O)Nc1c(C(C)=O)c(=O)n(C)c2nc(-c3ccc(Cl)cc3Cl)c(-c3ccc(Cl)cc3)cc12 | cell-free assay, competition with immobilised ligand | 1 µM | 100
CC1CCCN1c1nccc(-c2cnn3ncccc23)n1 (stereo not drawn) | binding | 1 µM | 97
CCS(=O)(=O)c1cc2cc(C[C@](O)(CC(C)(C)c3ccc(F)cc3C(N)=O)C(F)(F)F)[nH]c2cn1 | cell-free assay, competition with immobilised ligand | 1 µM | 95
O=C(NCCCN1CCOCC1)c1ccc(Nc2ncc(Cl)c(-c3ccc(Cl)s3)n2)cc1 | binding, competition with immobilised ligand | 1 µM | 63
c1cncc(-c2cccc(Nc3nccc(NC4CCCCC4)n3)c2)c1 | binding, competition with immobilised ligand | 10 µM | 68
N[C@@H]1CCN(c2nccc(-c3cnn4ncccc34)n2)C1 | binding | 1 µM | 100
C[C@H](NC(=O)c1cnc2n1[C@](C)(Cc1ccc(C#N)cc1)C(=O)N2c1cc(Cl)c(F)c(Cl)c1)C(=O)NC1(c2ccccn2)CC1 | cell-free assay, competition with immobilised ligand | 1 µM | 88
O=C(c1ccc(Nc2ncc(Cl)c(-c3ccc(Cl)s3)n2)cc1)N1CCC(N2CCCC2)CC1 | binding, competition with immobilised ligand | 1 µM | 68
C[C@H]1CCN(c2nccc(-c3cnn4ncccc34)n2)C1 | binding | 1 µM | 100
COc1ccc2c(O[C@@H]3C[C@H]4C(=O)N[C@]5(C(=O)O)CC5/C=C\CCCCC[C@H](NC(=O)OC5CCCC5)C(=O)N4C3)cc(-c3csc(NC(=O)C(C)C)n3)nc2c1C (stereo partly drawn) | cell-free assay, competition with immobilised ligand | 1 µM | 97
